Results: PMC6970618 (Bioorganic & medicinal chemistry letters, 2018)
“Also recorded” adds a separate entry of the source. Where two headings read alike, the source gives them in different places.

Columns and labels:
T. cruzi amastigotes = test: Intracellular T. cruzi amastigote assay in Vero cells; assay type: cell-based, Trypanosoma cruzi; conditions: for EC50: Trypanosoma cruzi, Vero; for Tc pEC50: T. cruzi amastigote cultures in Vero cells, mean of three or more EC50 determinations ± standard deviation
How it was run: (§1)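 Intracellular T. cruzi amastigotes cultured in Vero host cells, with the host Vero cells read in parallel. pEC50 is the mean of independent EC50 determinations: three or more ± standard deviation, or for some compounds two ± range.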

TcCYP51 = TcCYP51 (Trypanosoma cruzi, UniProt Q7Z1V1); test: TcCYP51 counter-screen; assay type: biochemical, T. cruzi; conditions: for TcCYP51 inhibition: result in words
Chain of TcCYP51 (Q7Z1V1 whole entry): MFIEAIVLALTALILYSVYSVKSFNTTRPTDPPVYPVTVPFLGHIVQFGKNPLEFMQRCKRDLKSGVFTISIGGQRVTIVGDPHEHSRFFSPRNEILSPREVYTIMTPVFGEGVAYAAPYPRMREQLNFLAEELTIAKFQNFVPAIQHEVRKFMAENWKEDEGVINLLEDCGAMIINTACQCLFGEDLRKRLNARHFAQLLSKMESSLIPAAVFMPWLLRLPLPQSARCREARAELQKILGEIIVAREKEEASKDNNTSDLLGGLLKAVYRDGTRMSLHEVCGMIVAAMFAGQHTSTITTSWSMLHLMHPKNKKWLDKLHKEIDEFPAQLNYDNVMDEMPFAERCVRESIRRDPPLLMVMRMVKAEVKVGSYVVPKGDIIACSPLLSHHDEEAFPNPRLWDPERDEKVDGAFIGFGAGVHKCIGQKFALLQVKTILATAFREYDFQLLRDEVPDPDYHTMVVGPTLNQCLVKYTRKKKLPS

Vero cells = test: Host Vero cell toxicity counter-read of the amastigote assay; assay type: cell-based
How it was run: as §1

T. cruzi = T. cruzi cytostatic/cytocidal assay; assay type: cell-based, Trypanosoma cruzi; conditions: cytocidal versus cytostatic behaviour
[1] = Intrinsic clearance in mouse liver microsomes; assay type: in vitro ADME; conditions: result in words
[2] = host Vero cells, mean of three or more EC50 determinations ± standard deviation

Row | SMILES | EC50 (T. cruzi amastigotes; read-out: Tc pEC50 (converted)) | TcCYP51 inhibition (TcCYP51) | Cytocidal (T. cruzi) | also measured
1 | Cc1cc(N(C)C)nc(NC2CCN(C(=O)Cc3ccc(F)cc3F)CC2)n1 [Compound 6e] | 3.16 µM |  |  | 
2 | Cc1cc(N(C)C)nc(NCc2ccccc2)n1 [Compound 6a] | 3.16 µM | did not inhibit TcCYP51 | cytocidal | Vero pEC50 (Vero cells; [2]): < 4.3; Tc pEC50 (T. cruzi amastigotes): 5.5 ± 0.3
3 | COc1cc(Nc2nc(C)cc(N(C)C)n2)ccc1F [Compound 4d] |  | did not inhibit TcCYP51 | cytocidal | Vero pEC50 (Vero cells; [2]): 4.5 ± 0.1; Tc pEC50 (T. cruzi amastigotes): 6.4 ± 0.3
4 | COc1cc(Nc2nc(C)cc(N3CCCC3)n2)ccc1F [Compound 13b] | 0.316 µM |  |  | 
5 | COc1cc(Nc2cc(C)nc(NCc3ccccc3)n2)ccc1F [Compound 17c] | 0.0794 µM |  | cytostatic behavior; also recorded: no longer cytocidal | 
6 | COc1cc(OC)cc(C(=O)N[C@H]2CC[C@H](Nc3nc(C)cc(N(C)C)n3)CC2)c1 [Compound 8b] |  | no activity versus TcCYP51 | cytocidal | 
7 | COc1cc(Nc2nc(C(=O)N3CCCC3)cc(N(C)C)n2)ccc1F [Compound 18e] | 31.6 µM |  |  | 
8 | Cc1cc(N(C)C)nc(Nc2ccc(C(=O)N3CCCCC3)cc2)n1 [Compound 5a] | 2 µM |  |  | toxicity against the host cells (Vero cells; at the top concentration tested (50 μM)): no toxicity
9 | COc1cc(Nc2nc(C(C)C)cc(N(C)C)n2)ccc1F [Compound 18c] | 2 µM |  |  | 
10 | COc1cc(OC)cc(C(=O)Nc2ccc(Nc3nc(C)cc(N(C)C)n3)cc2)c1 [Compound 1] |  |  | cytocidal behavior | stability in mouse liver microsomes (MLM) [1]: stable; EC50 (TcCYP51): > 10 µM; Vero pEC50 (Vero cells; Table 2: host Vero cells, mean of two EC50 determinations ± range (1, 4b: ± standard deviation from > 2 determinations)): 5.2 ± 0.3; EC50 (T. cruzi amastigotes; read-out: pEC50 against T. cruzi parasites (converted)): 0.126 µM
